A word on the bioavailability: it is the share of a dose that reaches the circulation, judged against a reference dose that is usually intravenous.

This passage reports Vd and bioavailability results from ChEMBL document CHEMBL4725356, “Discovery of IACS-9439, a Potent, Exquisitely Selective, and Orally Bioavailable Inhibitor of CSF1R” (J Med Chem, 2020).

Series [1] is described as follows: Volume of distribution at steady state in CD-1 mouse at 0.3 mg/kg, iv or 10 mg/kg, po and measured up to 24 hrs by LC-MS/MS analysis. Format: ADME, organism-based. The conditions noted are these: in vivo, read-out: Vdss. Put shortly: (§1)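 Each species was dosed IV at 0.3 mg/kg and PO as follows: mouse 10 mg/kg, rat 3, dog 3, monkey 1. Plasma PK parameters derived were CL, Vss, IV half-life and oral bioavailability (F%).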

Series [2] is described as follows: Volume of distribution at steady state in Sprague-Dawley rat at 0.3 mg/kg, iv or 3 mg/kg, po and measured up to 24 hrs by LC-MS/MS analysis. In kind it is ADME, organism-based. The following applies: in vivo, read-out: Vdss. A digest of the protocol: as §1
Series [3] can be described thus: Volume of distribution at steady state in Beagle dog at 0.3 mg/kg, iv or 3 mg/kg, po and measured up to 24 hrs by LC-MS/MS analysis. Format: ADME, organism-based, Canis lupus familiaris. The following applies: in vivo, read-out: Vdss. Put shortly:
as §1

Series [4] is described as follows: Volume of distribution at steady state in cynomolgus monkey at 0.3 mg/kg, iv or 1 mg/kg, po and measured up to 24 hrs by LC-MS/MS analysis. The following applies: in vivo, read-out: Vdss. In kind it is ADME, organism-based, Macaca fascicularis. Put shortly: as §1
Series [5] in a line: Oral bioavailability in CD-1 mouse at 10 mg/kg and measured up to 24 hrs by LC-MS/MS analysis. In kind it is ADME, organism-based. The following applies: in vivo. A digest of the protocol: as §1
Series [6] in a line: Oral bioavailability in Sprague-Dawley rat at 3 mg/kg and measured up to 24 hrs by LC-MS/MS analysis. In kind it is ADME, organism-based. The following applies: in vivo. A digest of the protocol:
as §1

A short description of series [7]: Oral bioavailability in Beagle dog at 3 mg/kg and measured up to 24 hrs by LC-MS/MS analysis. In kind it is ADME, organism-based, Canis lupus familiaris. The conditions noted are these: in vivo. A digest of the protocol: as §1
Series [8] in a line: Oral bioavailability in cynomolgus monkey at 1 mg/kg and measured up to 24 hrs by LC-MS/MS analysis. Format: ADME, organism-based, Macaca fascicularis. The following applies: in vivo. A digest of the protocol: as §1

For the compound `COc1cc(OCc2ccnc(Nc3cnn(C)c3)n2)cc2sc(N[C@H]3CCCC[C@@H]3O)nc12`, the Vd in series [1] is 1 L/kg; in series [2], 3.4 L/kg; in series [3], 3 L/kg; in series [4], 0.45 L/kg. Further, the bioavailability amounted to 100% in series [5], 81% in series [6], 37% in series [7] and 21% in series [8].

Regarding `Nc1nccc(COc2ccc3nc(N[C@@H]4CCCC[C@H]4O)sc3c2)c1Cl`, the Vd was 1.8 L/kg in series [1], 0.75 L/kg in series [2], 1.3 L/kg in series [3] and 0.6 L/kg in series [4]. Further, the bioavailability in series [5] is over 90%; in series [6] it was 67%; in series [7] it was 34%; in series [8] it was 72%.
